Measurements as given in BindingDB's records for doi:10.1021/jm00042a007 (Merck Research Laboratories, 1994).
Bridge positions count the residues as written; N and C are the ends. Peptide text beside a SMILES is read from it.

These molecules were tested against Integrin alpha-IIb/beta-3 (Homo sapiens, UniProt P08514+P05106) (assay: Inhibition of platelet aggregation as the concentration necessary to inhibit the change in light.).
How it was run: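 Human gel-filtered platelets at 2 × 10^8/mL were mixed with 0.1 mg/mL human fibrinogen, 1 mM CaCl2 and compound, then aggregated with 10 µM ADP. Light transmittance was compared between control and treated samples.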

Integrin alpha-IIb/beta-3, sequence (P05106 27-788 limits assumed): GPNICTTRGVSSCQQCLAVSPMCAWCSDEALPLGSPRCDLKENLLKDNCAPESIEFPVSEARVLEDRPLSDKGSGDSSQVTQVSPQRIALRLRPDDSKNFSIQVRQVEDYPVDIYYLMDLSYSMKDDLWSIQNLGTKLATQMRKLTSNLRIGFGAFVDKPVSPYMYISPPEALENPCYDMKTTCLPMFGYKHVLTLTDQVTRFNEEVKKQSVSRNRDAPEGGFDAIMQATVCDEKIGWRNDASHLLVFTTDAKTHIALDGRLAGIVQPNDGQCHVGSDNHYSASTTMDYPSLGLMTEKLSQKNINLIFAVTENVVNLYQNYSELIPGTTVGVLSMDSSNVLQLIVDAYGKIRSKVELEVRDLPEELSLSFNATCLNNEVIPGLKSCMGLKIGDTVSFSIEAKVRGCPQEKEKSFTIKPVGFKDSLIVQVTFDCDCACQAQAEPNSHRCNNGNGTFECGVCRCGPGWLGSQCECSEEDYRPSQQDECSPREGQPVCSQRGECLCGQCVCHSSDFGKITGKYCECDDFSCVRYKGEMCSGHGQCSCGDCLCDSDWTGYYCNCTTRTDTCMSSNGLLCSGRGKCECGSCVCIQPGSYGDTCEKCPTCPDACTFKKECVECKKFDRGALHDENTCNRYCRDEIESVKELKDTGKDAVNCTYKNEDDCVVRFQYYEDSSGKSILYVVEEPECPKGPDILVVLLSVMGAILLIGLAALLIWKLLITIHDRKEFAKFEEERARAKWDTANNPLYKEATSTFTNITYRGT
Integrin alpha-IIb/beta-3, sequence (P08514 32-887 limits assumed): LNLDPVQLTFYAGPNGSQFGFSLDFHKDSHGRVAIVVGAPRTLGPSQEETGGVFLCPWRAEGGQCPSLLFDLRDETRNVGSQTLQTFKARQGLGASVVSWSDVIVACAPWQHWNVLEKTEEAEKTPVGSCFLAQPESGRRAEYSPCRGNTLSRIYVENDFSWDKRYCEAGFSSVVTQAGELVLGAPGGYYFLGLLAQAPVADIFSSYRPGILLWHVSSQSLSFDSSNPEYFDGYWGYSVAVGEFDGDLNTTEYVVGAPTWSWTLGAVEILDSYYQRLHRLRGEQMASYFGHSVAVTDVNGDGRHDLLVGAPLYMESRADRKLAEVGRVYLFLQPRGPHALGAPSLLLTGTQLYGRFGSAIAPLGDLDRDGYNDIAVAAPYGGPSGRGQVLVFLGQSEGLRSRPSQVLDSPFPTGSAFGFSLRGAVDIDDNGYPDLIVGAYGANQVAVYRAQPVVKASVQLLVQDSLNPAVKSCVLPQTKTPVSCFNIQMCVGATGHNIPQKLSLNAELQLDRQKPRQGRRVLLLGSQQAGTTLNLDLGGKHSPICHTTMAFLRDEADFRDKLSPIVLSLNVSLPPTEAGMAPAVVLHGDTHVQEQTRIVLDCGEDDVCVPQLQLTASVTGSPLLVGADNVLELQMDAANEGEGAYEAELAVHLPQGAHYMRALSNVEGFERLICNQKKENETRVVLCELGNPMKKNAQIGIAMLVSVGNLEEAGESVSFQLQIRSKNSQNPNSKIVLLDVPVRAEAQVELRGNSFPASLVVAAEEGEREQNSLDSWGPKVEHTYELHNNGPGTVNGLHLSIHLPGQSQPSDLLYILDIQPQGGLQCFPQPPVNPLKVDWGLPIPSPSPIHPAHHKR
Integrin alpha-IIb/beta-3, sequence (P08514 891-1039 limits assumed): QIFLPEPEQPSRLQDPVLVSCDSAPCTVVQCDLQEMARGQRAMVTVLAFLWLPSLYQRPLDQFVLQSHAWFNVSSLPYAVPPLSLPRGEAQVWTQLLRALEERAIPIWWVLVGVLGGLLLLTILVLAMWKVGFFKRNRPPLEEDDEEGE

Going from `O=C(N[C@@H](Cc1ccc(OCCCc2ccccc2)cc1)C(=O)O)OCc1ccccc1` to `CC(C)(C)NCCCOc1ccc(C[C@H](NC(=O)OCc2ccccc2)C(=O)O)cc1` [(S)-2-Benzyloxycarbonylamino-3-[4-(3-tert-butylamino-propoxy)-phenyl]-propionic acid], the IC50 falls from over 1000 µM to 28 µM. The second is the more potent here.

`CCCC(=O)N[C@@H](Cc1ccc(OCCCCCCN)cc1)C(=O)O` [(S)-3-[4-(6-Amino-hexyloxy)-phenyl]-2-butyrylamino-propionic acid] and `CCCCCC(=O)N[C@@H](Cc1ccc(OCCCCCCN)cc1)C(=O)O` are within 1.5-fold of each other in IC50: 5.7 µM for the first, 5 µM for the second.

Going from `O=C(N[C@@H](Cc1ccc(OCCCC2CCNCC2)cc1)C(=O)O)OCc1ccccc1` [(S)-2-Benzyloxycarbonylamino-3-[4-(3-piperidin-4-yl-propoxy)-phenyl]-propionic acid] to `O=C(N[C@@H](Cc1ccc(OC/C=C/CC2CCNCC2)cc1)C(=O)O)OCc1ccccc1` [(S)-2-Benzyloxycarbonylamino-3-[4-((E)-4-piperidin-4-yl-but-2-enyloxy)-phenyl]-propionic acid], the IC50 falls from 6.2 µM to 0.24 µM (26-fold).

First: CCCCC(=O)N[C@@H](Cc1ccc(OCCCCC2CCNCC2)cc1)C(=O)O [(S)-2-Pentanoylamino-3-[4-(4-piperidin-4-yl-butoxy)-phenyl]-propionic acid]
Second: CCC(=O)N[C@@H](Cc1ccc(OCCCCC2CCNCC2)cc1)C(=O)O [(S)-3-[4-(4-Piperidin-4-yl-butoxy)-phenyl]-2-propionylamino-propionic acid]
The IC50 of the first is 2.2-fold lower: 0.047 µM for the first, 0.105 µM for the second.

Compared with `CC(=O)N[C@@H](Cc1ccc(OCCCCC2CCNCC2)cc1)C(=O)O` [(S)-2-Acetylamino-3-[4-(4-piperidin-4-yl-butoxy)-phenyl]-propionic acid], `CS(=O)(=O)N[C@@H](Cc1ccc(OCCCCC2CCNCC2)cc1)C(=O)O` [(S)-2-Methanesulfonylamino-3-[4-(4-piperidin-4-yl-butoxy)-phenyl]-propionic acid] is 7.9-fold lower in IC50: 0.5 µM for the first, 0.063 µM for the second. The second is the more potent here.

Compared with `CC(=O)N[C@@H](Cc1ccc(OCCCCCCN)cc1)C(=O)O` [(S)-2-Acetylamino-3-[4-(6-amino-hexyloxy)-phenyl]-propionic acid], `NCCCCCCOc1ccc(C[C@H](NC(=O)c2ccccc2)C(=O)O)cc1` [(S)-3-[4-(6-Amino-hexyloxy)-phenyl]-2-benzoylamino-propionic acid] is 1.8-fold lower in IC50: 18 µM for the first, 10 µM for the second.

Going from `O=C(O)[C@H](Cc1ccc(OCCCCC2CCNCC2)cc1)NS(=O)(=O)CCc1ccccc1` [(S)-2-(2-Phenyl-ethanesulfonylamino)-3-[4-(4-piperidin-4-yl-butoxy)-phenyl]-propionic acid] to `O=C(O)[C@H](Cc1ccc(OCCCCC2CCNCC2)cc1)NS(=O)(=O)c1ccccc1` [(S)-2-Benzenesulfonylamino-3-[4-(4-piperidin-4-yl-butoxy)-phenyl]-propionic acid], the IC50 falls from 0.029 µM to 0.018 µM (1.6-fold).

First: N=C(N)NCCC[C@H](N)C(=O)NCC(=O)N[C@@H](CC(=O)O)C(=O)N[C@@H](Cc1c[nH]c2ccccc12)C(=O)O [2-[1-[1-amino-4-amino(imino)methylamino-(1S)-butylcarboxamidomethylcarboxamido]-2-carboxy-(1S)-ethylcarboxamido]-3-(1H-3-indolyl)-(2S)-propanoic acid] (H-RGDW-OH)
Second: O=C(N[C@@H](Cc1ccc(OCCCCCN2CCNCC2)cc1)C(=O)O)OCc1ccccc1 [(S)-2-Benzyloxycarbonylamino-3-[4-(5-piperazin-1-yl-pentyloxy)-phenyl]-propionic acid]
The IC50 of the first is 1.5-fold higher: 1.7 µM for the first, 1.1 µM for the second.

First: O=C(N[C@@H](Cc1ccc(OCCCCN2CCNCC2)cc1)C(=O)O)OCc1ccccc1 [(S)-2-Benzyloxycarbonylamino-3-[4-(4-piperazin-1-yl-butoxy)-phenyl]-propionic acid]
Second: CN1CCN(CCCOc2ccc(C[C@H](NC(=O)OCc3ccccc3)C(=O)O)cc2)CC1 [(S)-2-Benzyloxycarbonylamino-3-{4-[3-(4-methyl-piperazin-1-yl)-propoxy]-phenyl}-propionic acid]
The IC50 of the first is 10-fold lower: 0.5 µM for the first, 5.2 µM for the second. The first is the more potent here.

Going from `NCCCCCCCCOc1ccc(C[C@H](NC(=O)OCc2ccccc2)C(=O)O)cc1` [3-[4-(8-Amino-octyloxy)-phenyl]-2-benzyloxycarbonylamino-propionic acid] to `NCCCCCCOc1ccc(C[C@H](NS(=O)(=O)Cc2ccccc2)C(=O)O)cc1`, the IC50 falls from 38 µM to 1.9 µM (20-fold). The second is the more potent here.

Compared with `CCCCS(=O)(=O)N[C@H](CC(=O)O)Cc1ccc(OCCCCC2CCNCC2)cc1` [(S)-3-(Butane-1-sulfonylamino)-4-[4-(4-piperidin-4-yl-butoxy)-phenyl]-butyric acid], `CCCCS(=O)(=O)N[C@H](CC(=O)O)Cc1ccc(OCCCC2CCNCC2)cc1` [(S)-3-(Butane-1-sulfonylamino)-4-[4-(3-piperidin-4-yl-propoxy)-phenyl]-butyric acid] is 4.3-fold higher in IC50: 0.14 µM for the first, 0.6 µM for the second. The first is the more potent here.

Compared with `CC(=O)N[C@H]1CSSC[C@@H](C(=O)O)NC(=O)[C@H](CC(=O)O)NC(=O)CNC(=O)[C@H](CCCNC(=N)N)NC1=O` [(4S,7R,13R,16S)-16-Acetylamino-7-carboxymethyl-13-(3-guanidino-propyl)-6,9,12,15-tetraoxo-1,2-dithia-5,8,11,14-tetraaza-cycloheptadecane-4-carboxylic acid] (Ac-CRGDC-OH; disulfide 1-5), `CCCS(=O)(=O)N[C@@H](Cc1ccc(OCCCCC2CCNCC2)cc1)C(=O)O` [(S)-3-[4-(4-Piperidin-4-yl-butoxy)-phenyl]-2-(propane-1-sulfonylamino)-propionic acid] is 30-fold lower in IC50: 0.68 µM for the first, 0.023 µM for the second.

First: O=C(CCc1ccccc1)N[C@@H](Cc1ccc(OCCCCC2CCNCC2)cc1)C(=O)O [(S)-2-(3-Phenyl-propionylamino)-3-[4-(4-piperidin-4-yl-butoxy)-phenyl]-propionic acid]
Second: O=C(O)[C@H](Cc1ccc(OCCCCC2CCNCC2)cc1)NS(=O)(=O)/C=C/c1ccccc1 [(S)-2-((E)-2-Phenyl-ethenesulfonylamino)-3-[4-(4-piperidin-4-yl-butoxy)-phenyl]-propionic acid]
The IC50 of the first is 2.3-fold higher: 0.1 µM for the first, 0.043 µM for the second. The second is the more potent here.

First: CC(C)(C)CC(C)(C)NCCCOc1ccc(C[C@H](NC(=O)OCc2ccccc2)C(=O)O)cc1 [(S)-2-Benzyloxycarbonylamino-3-{4-[3-(1,1,3,3-tetramethyl-butylamino)-propoxy]-phenyl}-propionic acid]
Second: O=C(O)[C@H](Cc1ccc(OCCCCC2CCNCC2)cc1)NS(=O)(=O)c1cccs1 [(S)-3-[4-(4-Piperidin-4-yl-butoxy)-phenyl]-2-(thiophene-2-sulfonylamino)-propionic acid]
The IC50 of the first is higher: over 100 µM for the first, 0.015 µM for the second.
